Assay outcomes deposited in PubChem by several laboratories.
In the library only some 1.9% were active in any assay of this set; here they are far more common.
Hck-Nef inh = human Hck-Nef kinase inhibition | inhibition, % at 20 µM | Recombinant Hck-YEEI plus Nef, Z-Lyte FRET kinase assay | hit rate 0.68% among 220,000;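 active = Hck-Nef kinase inhibition above about 50%, limit read from the data; inactive = inhibition below that limit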
Target sequence (P08631 whole entry, looked up): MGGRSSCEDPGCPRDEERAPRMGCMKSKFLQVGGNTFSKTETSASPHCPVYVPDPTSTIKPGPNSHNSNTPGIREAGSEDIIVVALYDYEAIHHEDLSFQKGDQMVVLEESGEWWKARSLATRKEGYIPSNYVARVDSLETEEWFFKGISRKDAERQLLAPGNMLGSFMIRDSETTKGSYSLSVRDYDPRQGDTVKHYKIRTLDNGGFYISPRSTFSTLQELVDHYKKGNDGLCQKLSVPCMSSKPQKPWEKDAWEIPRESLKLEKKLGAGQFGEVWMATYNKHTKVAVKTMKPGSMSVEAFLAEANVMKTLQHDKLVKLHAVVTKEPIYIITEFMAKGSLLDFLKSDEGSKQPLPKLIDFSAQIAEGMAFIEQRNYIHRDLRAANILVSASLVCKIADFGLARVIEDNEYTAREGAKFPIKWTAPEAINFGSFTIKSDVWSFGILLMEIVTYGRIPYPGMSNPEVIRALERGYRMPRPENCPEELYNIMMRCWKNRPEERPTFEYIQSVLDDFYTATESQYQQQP
Runt-CBFb FRET = Runt domain-CBFb interaction inhibition | Q01196+Q13951 | Cerulean-Runt/Venus-CBFb FRET ratio 530/480, 1 h | inhibition, % at 20 µM | hit rate 0.46% among 220,000 | AID 1496;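 active = inhibition over about 50% at 20 µM in the single-dose screen, limit read from the data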
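Assay system: Cerulean-tagged RUNX1 Runt domain (FRET donor) fusion protein / Amount: 100 nM each of Venus-CBFb and Cerulean-Runt domain / Medium: Tris buffer pH 7.5 with salts and BSA / Also added: Venus-CBFb 100 nM / Schedule: 1 h complex formation plus 1 h compound treatment, room temperature / Signal: FRET fluorescence / Read-out: loss of energy transfer signal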
RanGTP-Impb inh = disruptors of Ran-importin-beta complex formation – biochemical, FRET, CFP-Ran, YFP-importin-beta, homogeneous, primary screen. cell-free CFP-Ran/YFP-importin-beta FRET ratio. inhibition, % (no concentration beside the values). hit rate 1.1% among 300,000. AID 2216;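 active = more than half of the replicate wells show a fall in the fluorescence ratio signal beyond about 16%, limit read from the data, passing the limit was not always enough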
Runt-SMMHC FRET = Runt domain-CBFb-SMMHC interaction inhibition. Q01196+Q13951. hit rate 0.74% among 220,000. Cerulean-Runt/Venus-CBFb-SMMHC FRET ratio 530/480, 1 h. inhibition, % at 20 µM;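 active = mean inhibition across duplicate retests at 20 µM reaching about 50%, limit read from the data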;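 note: inhibitors lower the FRET ratio by blocking Runt binding to CBFb-SMMHC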
TbHK1 inh = T. brucei hexokinase 1 inhibition; recombinant TbHK1, G6PDH-coupled NADH A340; inhibition, % at 10 µM; hit rate 0.11% among 220,000; AID 1430;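 active = inhibition of 50% or more in the single-dose primary screen; inactive = inhibition below 50%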
A number is an active result; . = inactive; / = no result shown.

SMILES	Hck-Nef inh	Runt-CBFb FRET	RanGTP-Impb inh	Runt-SMMHC FRET	TbHK1 inh
Cc1cccn2c(=O)c3cc(C(=O)NCc4cccnc4)c(=N)n(CC4CCCO4)c3nc12 (stereo not drawn)	/	/	180	/	/
Cn1c(=O)oc2cc(S(=O)(=O)NCCC(=O)N3CCN(c4ccccc4)CC3)ccc21	/	/	.	/	/
Cn1c(=O)c2nc(NCc3ccccc3)cnc2n(C)c1=O	.	.	75.1	.	.
CCN1CCN(c2cc(-c3ccccc3)nc3cc(-c4cccc(F)c4)nn23)CC1	.	.	16.8	.	.
O=[N+]([O-])c1ccc2c(c1)N([O-])C1(CCCCC1)[N+]2=O	.	.	/	73	.
S=C(NC1CCCCC1)NC1CC2CCC(C1)N2Cc1ccccc1 (stereo not drawn)	.	/	.	/	.
O=C(NCc1ccccc1)c1ccc(-c2ccc(F)cc2)o1	.	.	.	.	.
CC(C)(C)NC(=O)CSc1nnc(C2CC2)n1-c1ccccc1	.	.	52.2	.	.
CCOC(=O)c1sc(N/N=C/c2cc(Br)c(O)c(OC)c2)nc1C	/	/	27.3	/	/
CCOc1cc(-c2cc(-c3ccc(N)cc3)nc(N)c2C#N)ccc1O	.	.	48	80	.
O=C(O)CCN1C(=O)C2C3CC(C2C1=O)C1C(c2ccccc2)c2sc(=O)n(-c4ccccc4)c2SC31 (stereo not drawn)	.	.	.	.	.
CCCN1CCN(CC(O)COC(c2ccc(OC)cc2)c2ccc(OC)cc2)CC1 (stereo not drawn)	/	/	.	/	/
O=C(NC(Cc1ccccc1)C(=O)O)/C(=C/c1ccc(Br)cc1)NC(=O)c1ccc(Br)o1 (stereo not drawn)	/	/	23.9	/	/
N#C/C(=C/c1ccncc1)c1nc2ccccc2s1	.	.	84	.	.
O=C(COC(=O)Cc1ccccc1F)NCCNC(=O)COC(=O)Cc1ccccc1F	/	/	.	/	/
Nc1c(C(=O)NCCN2CCOCC2)c2nc3ccccc3nc2n1-c1ccccc1	.	.	80.6	97.9	.
CC(C)Oc1ccc(CNC(=O)C2CCCN(S(=O)(=O)N3CCOCC3)C2)cc1 (stereo not drawn)	/	/	.	/	/
Cc1[nH]c(C)c(C(=O)/C=C/c2ccc([N+](=O)[O-])cc2)c1C	/	/	.	/	/
CCn1c(SCc2nc(-c3ccccc3)no2)nnc1-c1ccco1	.	.	.	.	.
C=CCN1C(=O)/C(=C2/Sc3ccccc3N2C)SC1=Nc1c(C)n[nH]c1C	.	.	.	.	.
O=C1COC(c2ccccc2)=CN1Cc1ccccc1	/	/	.	/	/
CCOCCCNC(=S)NCCCNc1nc2c(C)cc(C)cc2cc1C#N	.	.	/	91	.
COc1cc(NC(=O)CCN2CCN(C/C=C/c3ccccc3)CC2)cc(OC)c1	/	/	.	/	/
Cc1ccc(NC(=O)CSc2ncc(S(=O)(=O)c3ccccc3)c(=O)[nH]2)cc1C	.	.	.	.	.
O=c1oc2ccc3ccccc3c2cc1-c1nnc(-c2cccs2)o1	.	.	114	58	.
SMILES	Hck-Nef inh	Runt-CBFb FRET	RanGTP-Impb inh	Runt-SMMHC FRET	TbHK1 inh
CC1CCC2C(=O)N(c3ccc(C(=O)Oc4cccc5cccnc45)cc3)C(=O)C2C1 (stereo not drawn)	.	.	.	.	.
CN(Cc1ccccc1)C(=O)Cn1cccc1C(=O)c1ccccc1	.	.	70.2	.	.
O=c1c(Oc2ccccc2Br)c(C(F)(F)F)oc2c(CN3CCCC3)c(O)ccc12	.	.	50.8	.	.
CN(C)c1ccc(/C=C(\Cl)c2nc3ccccc3s2)cc1	.	.	/	80.7	.
OCCN(CCO)c1ncnc2c1sc1nc(N3CCOCC3)c3c(c12)CCCC3	.	.	.	.	.
O=C(NCCCc1ccccc1)c1cc(COc2ccc(F)cc2Cl)on1	/	/	.	/	/
NC(=O)c1c(NC(=O)C2COc3ccccc3O2)sc2c1CCN(Cc1ccccc1)C2 (stereo not drawn)	.	110	.	137	.
COc1ccc(-c2cc(=O)n(-c3nc4ccccc4[nH]3)[nH]2)cc1	.	.	56	.	.
CC1(C)CC(=O)C2=C(C1)OC(=O)CC2c1cccs1 (stereo not drawn)	.	.	.	.	.
Cc1cc(=O)oc2c(CN3CCN(C)CC3)c(O)c(Cl)cc12	105.8	97.2	.	136.2	.
O=C(CN1CCOCC1)Nc1ccccc1Cl	.	.	.	.	.
CC(C)c1ccc(C2C3CSCC=C3C(C#N)=C(N)C2(C#N)C#N)cc1 (stereo not drawn)	.	.	16	.	.
O=C1NN(c2ccc(Br)cc2)C(=O)/C1=C\c1ccc(O)cc1O	/	/	142	/	/
CCOc1ccc(CN2CCN(Cc3cccn3-c3cccnc3)CC2CCO)cc1 (stereo not drawn)	.	.	.	.	.
CN1CC=C2C(C#N)=C(N)C(C#N)(C#N)C(CCc3ccccc3)C2C1 (stereo not drawn)	.	103	.	79	.
Oc1ccc2ccccc2c1/C=N/Nc1ccccc1	.	.	.	.	.
CCOCCCNC(=S)N1CCCN(c2nc3cc(C)c(C)cc3cc2C#N)CC1	.	.	58	52	.
COc1ccc(C2C3=C(CC(C)(C)CC3=O)Nc3c2c(=O)[nH]c2nc(C)nn32)cc1 (stereo not drawn)	.	87	46	135	.
Cc1ccc(Cc2c(C)c(C#N)c3[nH]c4ccccc4n3c2=O)cc1	.	.	21.4	.	.
COCCn1c(=N)c(C(=O)NCCc2ccccc2)cc2c(=O)n3cccc(C)c3nc21	104	/	192	/	.
COc1ccccc1CNS(=O)(=O)c1ccc2c(c1)NC(=O)CO2	/	/	.	/	/
O=C(O)C1CCCC2CN3CCc4c([nH]c5ccccc45)C3C(O)C21 (stereo not drawn)	/	/	30.0	/	/
COCCCNC(=S)NCCNc1nc2cc(C)cc(C)c2cc1C#N	.	.	.	.	.
Cc1ccc(-c2onc3ccc(C=O)cc23)cc1	.	.	23	.	.
Cc1cc2c(c(=O)n1CCCn1ccnc1)C(c1ccco1)C(C#N)=C(N)O2 (stereo not drawn)	.	.	.	108	.
SMILES	Hck-Nef inh	Runt-CBFb FRET	RanGTP-Impb inh	Runt-SMMHC FRET	TbHK1 inh
Cc1ccc2cc3c(NC(=O)C(C)C)nn(C)c3nc2c1	.	.	.	.	.
CC1=NOC(=O)/C1=C\c1ccc(-c2ccc(Cl)c(C(=O)O)c2)o1	.	.	.	.	.
COc1ccccc1C1C(C#N)=C(N)Oc2cc(C)n(CCCn3ccnc3)c(=O)c21 (stereo not drawn)	.	.	.	.	.
CC1CN(CCC(=O)Nc2ccc3c(c2)OCO3)CC(C)O1 (stereo not drawn)	.	.	.	.	.
COc1cccc(-n2c(N)c(C(=O)Nc3c(C)n(C)n(-c4ccccc4)c3=O)c3nc4ccccc4nc32)c1	.	.	.	.	.
COc1ccc(NC2=CC(=O)CC(c3ccc(C)cc3)C2)c(OC)c1 (stereo not drawn)	.	/	.	/	.
CC1=C(C(=O)OCCOC(C)C)C(c2cccnc2)C2=C(CCCC2=O)N1 (stereo not drawn)	.	.	.	.	.
Cc1cccc(CCNS(=O)(=O)c2ccc3c(c2)NC(=O)C(C)S3)c1 (stereo not drawn)	/	/	.	/	/
